The target of assay [1] is T1, TCP pilus virulence regulatory protein (Vibrio cholerae serotype O1 (strain ATCC 39541 / Classical Ogawa 395 /O395)) (UniProt A5F384).
T1 sequence (whole entry): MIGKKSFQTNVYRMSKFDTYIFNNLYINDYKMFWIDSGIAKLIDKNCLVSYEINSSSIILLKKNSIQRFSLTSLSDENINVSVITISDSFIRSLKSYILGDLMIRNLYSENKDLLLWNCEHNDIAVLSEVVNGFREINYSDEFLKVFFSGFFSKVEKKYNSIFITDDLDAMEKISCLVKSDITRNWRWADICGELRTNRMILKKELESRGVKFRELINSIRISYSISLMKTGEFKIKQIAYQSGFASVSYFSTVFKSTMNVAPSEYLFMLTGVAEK
As to the kind of experiment: Inhibition of Vibrio cholerae wild type ToxT N-terminal domain dimerization expressed in Escherichia coli assessed as beta-galatosidase reporter gene expression at 10 uM by bacterial two-hybrid system. An outline of the steps: (§1)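 Bacterial two-hybrid: identical toxT N-terminal segments fused to Zif (pACTrAp-Zif) and ω (pBRGpω) and co-transformed into E. coli KDZif1ZΔtolC. Cultures grown overnight with or without 10 μM IPTG and virstatin (10–50 μM), then subcultured into the same conditions. lacZ reporter activity measured by β-galactosidase assay in triplicate; a representative experiment is reported.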
Background: A reporter such as luciferase makes a cellular process visible.

The target of assay [2] is T1, TCP pilus virulence regulatory protein (Vibrio cholerae serotype O1 (strain ATCC 39541 / Classical Ogawa 395 /O395)). As to the kind of experiment: Inhibition of Vibrio cholerae wild type ToxT N-terminal domain dimerization expressed in Escherichia coli assessed as beta-galatosidase reporter gene expression at 20 uM by bacterial two-hybrid system. An outline of the steps: as §1

For assay [3] the target is unchanged. In words: Inhibition of Vibrio cholerae wild type ToxT N-terminal domain dimerization expressed in Escherichia coli assessed as beta-galatosidase reporter gene expression at 35 uM by bacterial two-hybrid system. The method, boiled down: as §1
For assay [4] the target is unchanged. In words: Inhibition of Vibrio cholerae wild type ToxT N-terminal domain dimerization expressed in Escherichia coli assessed as beta-galatosidase reporter gene expression at 50 uM by bacterial two-hybrid system. An outline of the steps:
as §1

Assay [5] concerns Vibrio cholerae. As to the kind of experiment: Inhibition of Vibrio cholerae ToxT L113P mutant N-terminal domain dimerization expressed in Escherichia coli assessed as beta-galatosidase reporter gene expression at 10 uM by bacterial two-hybrid system. The method, boiled down:
as §1

The target in assay [6] is T1, TCP pilus virulence regulatory protein (Vibrio cholerae serotype O1 (strain ATCC 39541 / Classical Ogawa 395 /O395)). As to the kind of experiment: Inhibition of Vibrio cholerae wild type ToxT-mediated transcription of ctx promoter at 50 uM.
Assay [7] shares this target. In words: Inhibition of ToxT-mediated transcriptional activation of tcpA promoter in Vibrio cholerae O395deltalacZ assessed as beta-galactosidase expression at 100 uM relative to control. Set-up: scale not given: the % may be the effect or the level left.
Assay [8] shares this target. In words: Inhibition of ToxT-mediated transcriptional activation of acfD promoter in Vibrio cholerae O395deltalacZ assessed as beta-galactosidase expression at 100 uM relative to control. More on the design: scale not given: the % may be the effect or the level left.
Assay [9] has the same target. As to the kind of experiment: Inhibition of ToxT-mediated transcriptional activation of ctxAB promoter in Vibrio cholerae O395deltalacZ assessed as beta-galactosidase expression at 100 uM relative to control. More on the design: scale not given: the % may be the effect or the level left.
The target is the same in assay [10]. In words: Inhibition of ToxT-mediated transcriptional activation of tagA promoter in Vibrio cholerae O395deltalacZ assessed as beta-galactosidase expression at 100 uM relative to control. Set-up: scale not given: the % may be the effect or the level left.
Assay [11] shares this target. As to the kind of experiment: Inhibition of ToxT-mediated transcriptional activation of tcpI promoter in Vibrio cholerae O395deltalacZ assessed as beta-galactosidase expression at 100 uM relative to control. More on the design: scale not given: the % may be the effect or the level left.
Assay [12] shares this target. As to the kind of experiment: Inhibition of ToxT-mediated transcriptional activation of acfA promoter in Vibrio cholerae O395deltalacZ assessed as beta-galactosidase expression at 100 uM relative to control. More on the design: scale not given: the % may be the effect or the level left.
Assay [13] shares this target. In words: Inhibition of ToxT-mediated transcriptional activation of aldA promoter in Vibrio cholerae O395deltalacZ assessed as beta-galactosidase expression at 100 uM relative to control. Set-up: scale not given: the % may be the effect or the level left.
Assay [14] has the same target. As to the kind of experiment: Inhibition of maltose binding protein-fused Vibrio cholerae ToxT monomer by gel filtration method. (In gel filtration, larger molecules generally elute earlier.)
Assay [15] deals with Vibrio cholerae. In words: Inhibition of maltose binding protein-fused Vibrio cholerae ToxT L113P mutant monomer by gel filtration method.

Molecules are shown by their SMILES. The source made the active and inactive calls. No cut-off for these calls is given here.

`O=C(O)CCCN1C(=O)c2cccc3cccc(c23)C1=O`: the outcome in assay [1], in [2], in [3], in assay [4], in assay [6] and in [14] was Active. Besides, the result in the assay with Vibrio cholerae [5] and with Vibrio cholerae [15] was inactive. For the same molecule, the Activity in assay [7] is 3%; in [8], 3%; in assay [9] it was 3%; in assay [10], 3%; in assay [11] it was 15%; in assay [12], 15%. Moreover, the Activity in assay [13] amounted to 15%.
On to `O=C(O)CN1C(=O)c2cccc3cccc(c23)C1=O`, for which, in assay [6], the result was Active.
Consider `O=C(O)CCN1C(=O)c2cccc3cccc(c23)C1=O`, for which the outcome in assay [6] was Active.
For the molecule `COC(=O)CCCN1C(=O)c2cccc3cccc(c23)C1=O`, the result in assay [6] was Active.
Take `O=C(O)C1CCCC(N2C(=O)c3cccc4cccc(c34)C2=O)C1` (centres undefined): the outcome in assay [6] was Active.

For the origin of these results see ChEMBL document CHEMBL1147057, “Virstatin inhibits dimerization of the transcriptional activator ToxT” (Proc Natl Acad Sci U S A, 2007).
